# Reference: ChEMBL document CHEMBL1240366, “Blockade of X4-tropic HIV-1 cellular entry by GSK812397, a potent noncompetitive CXCR4 receptor antagonist” (Antimicrob Agents Chemother, 2010)
# Activity calls are given as the source filed them. The rule behind the calls is not given here.
# Assays:
# Cytochrome P450 2C19 = Cytochrome P450 2C19 (Homo sapiens, UniProt P33261); test: Inhibition of CYP2C19 up to 30 uM; assay type: ADME
# [1] = tested on: Human immunodeficiency virus 1; test: Antiviral activity against HIV1 isolate 05-121798 assessed as inhibition of viral replication after 7 days by scintillation counting; assay type: functional, organism-based; settings: Human immunodeficiency virus 1, isolate 05-121798, 168 h
# [2] = Volume of distribution at steady state in mouse at 1 mg/kg, iv administered as single dose after 24 hrs by liquid chromatography-mass spectroscopy; assay type: ADME, organism-based; parameters: dose 1 mg/kg, route intravenous; settings: in vivo, read-out: Vdss
# [3] = Oral bioavailability in dog at 3 mg/kg administered as single dose after 24 hrs by liquid chromatography-mass spectroscopy; assay type: ADME, organism-based, Canis lupus familiaris; settings: in vivo
# Cytochrome P450 2D6 = Cytochrome P450 2D6 (Homo sapiens, UniProt P10635); test: Inhibition of CYP2D6 up to 30 uM; assay type: ADME
# [4] = tested on: Human immunodeficiency virus 1; test: Antiviral activity against HIV1 isolate 05-121783 assessed as inhibition of viral replication after 7 days by scintillation counting; assay type: functional, organism-based; settings: Human immunodeficiency virus 1, isolate 05-121783, 168 h
# [5] = Clearance in monkey at 1 mg/kg, iv administered as single dose after 24 hrs by liquid chromatography-mass spectroscopy; assay type: ADME, organism-based, Macaca mulatta; parameters: dose 1 mg/kg, route intravenous; settings: rhesus monkey, in vivo
# Outline: (§1)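 Single intravenous dose of 1 mg/kg. Plasma was sampled at serial times over 24 h and measured by LC-MS/MS. Clearance was derived by pharmacokinetic analysis.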
# [6] = tested on: Human immunodeficiency virus 1; test: Antiviral activity against HIV1 isolate 05-121774 assessed as inhibition of viral replication after 7 days by scintillation counting; assay type: functional, organism-based; settings: Human immunodeficiency virus 1, isolate 05-121774, 168 h
# [7] = Volume of distribution at steady state in rat at 1 mg/kg, iv administered as single dose after 24 hrs by liquid chromatography-mass spectroscopy; assay type: ADME, organism-based; parameters: dose 1 mg/kg, route intravenous; settings: in vivo, read-out: Vdss
# [8] = Volume of distribution at steady state in dog at 1 mg/kg, iv administered as single dose after 24 hrs by liquid chromatography-mass spectroscopy; assay type: ADME, organism-based, Canis lupus familiaris; parameters: dose 1 mg/kg, route intravenous; settings: in vivo, read-out: Vdss
# [9] = tested on: Human immunodeficiency virus 1; test: Antiviral activity against HIV1 isolate 05-121773 assessed as inhibition of viral replication after 7 days by scintillation counting; assay type: functional, organism-based; settings: Human immunodeficiency virus 1, isolate 05-121773, 168 h
# Cytochrome P450 2C9 = Cytochrome P450 2C9 (Homo sapiens, UniProt P11712); test: Inhibition of CYP2C9 up to 30 uM; assay type: ADME
# [10] = tested on: Human immunodeficiency virus 1; test: Antiviral activity against HIV1 isolate 05-121788 assessed as inhibition of viral replication after 7 days by scintillation counting; assay type: functional, organism-based; settings: Human immunodeficiency virus 1, isolate 05-121788, 168 h
# [11] = tested on: Human immunodeficiency virus 1; test: Antiviral activity against HIV1 JRCSF assessed as inhibition of viral replication by cell-based assay; assay type: functional; settings: JRCSF ISOLATE
# [12] = tested on: Human immunodeficiency virus 1; test: Antiviral activity against HIV1 isolate 05-121800 assessed as inhibition of viral replication after 7 days by scintillation counting; assay type: functional, organism-based; settings: Human immunodeficiency virus 1, isolate 05-121800, 168 h
# [13] = Half life in dog at 3 mg/kg, po administered as single dose by liquid chromatography-mass spectroscopy; assay type: ADME, organism-based, Canis lupus familiaris; parameters: dose 3 mg/kg, route oral; settings: in vivo
# Outline: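 Single oral dose of 3 mg/kg. Plasma was sampled at serial times over 24 h and measured by LC-MS/MS. Half-life was derived by pharmacokinetic analysis.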
# [14] = tested on: Human immunodeficiency virus 1; test: Antiviral activity against HIV1 isolate 05-121780 assessed as inhibition of viral replication after 7 days by scintillation counting; assay type: functional, organism-based; settings: Human immunodeficiency virus 1, isolate 05-121780, 168 h
# [15] = target: C-X-C chemokine receptor type 4 (Homo sapiens) (UniProt P61073); test: Noncompetitive antagonist activity at human CXCR4 expressed in HEK293 cells assessed as inhibition of SDF1-induced increase in intracellular calcium level treated 15 mins before agonist challenge measured after 1 hr by FLIPR assay; assay type: functional, cell-based
# [16] = Half life in mouse at 3 mg/kg, po administered as single dose by liquid chromatography-mass spectroscopy; assay type: ADME, organism-based; parameters: dose 3 mg/kg, route oral; settings: in vivo
# [17] = Volume of distribution at steady state in monkey at 1 mg/kg, iv administered as single dose after 24 hrs by liquid chromatography-mass spectroscopy; assay type: ADME, organism-based, Macaca mulatta; parameters: dose 1 mg/kg, route intravenous; settings: rhesus monkey, in vivo, read-out: Vdss
# [18] = tested on: Human immunodeficiency virus 1; test: Antiviral activity against HIV1 isolate 05-121792 assessed as inhibition of viral replication after 7 days by scintillation counting; assay type: functional, organism-based; settings: Human immunodeficiency virus 1, isolate 05-121792, 168 h
# [19] = Clearance in dog at 1 mg/kg, iv administered as single dose after 24 hrs by liquid chromatography-mass spectroscopy; assay type: ADME, organism-based, Canis lupus familiaris; parameters: dose 1 mg/kg, route intravenous; settings: in vivo; outline: as §1
# Cavia porcellus = organism: Cavia porcellus; test: Inhibition of guinea pig ileum ACE at 30 uM; assay type: tissue-based
# Outline: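 Isolated guinea pig ileum preparation; ACE inhibition measured as maximal inhibition at 30 μM.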
# [20] = tested on: Human immunodeficiency virus 1; test: Antiviral activity against HIV1 3B infected in human PBMC assessed as inhibition of viral replication after 7 days by scintillation counting; assay type: functional, organism-based; settings: Human immunodeficiency virus 1, 3B, 168 h
# Outline: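 PHA/IL-2-stimulated donor PBMCs at 4 × 10^6 cells/ml in RPMI with 20% FCS and 10% IL-2. Cells were pre-incubated with compound for 1 h, then infected with HIV-1 IIIB pre-mixed with compound for 7 days at 37°C. Supernatant reverse transcriptase was measured with poly(rA)·oligo(dT) and [3H]dTTP for 2 h, captured on DE-81 filters, and counted.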
# [21] = tested on: Human immunodeficiency virus 1; test: Antiviral activity against HIV1 isolate 05-121785 assessed as inhibition of viral replication after 7 days by scintillation counting; assay type: functional, organism-based; settings: Human immunodeficiency virus 1, isolate 05-121785, 168 h
# [22] = tested on: Human immunodeficiency virus 1; test: Antiviral activity against HIV1 3B infected in human HOS cells after 72 hrs by luminescence assay in presence of 45 mg/ml human serum albumin; assay type: functional, organism-based; settings: Human immunodeficiency virus 1, 3B
# Outline: (§2)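 HOS LTR-luciferase viral assay (1 h compound pre-incubation, virus plus compound, 72 h, 37°C, luminescence) run with human serum albumin (45 mg/ml) with or without α-acid glycoprotein (1 mg/ml). Protein-free IC50 served as baseline for fold shift.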
# [23] = tested on: Human immunodeficiency virus 1; test: Antiviral activity against HIV1 isolate 05-121787 assessed as inhibition of viral replication after 7 days by scintillation counting; assay type: functional, organism-based; settings: Human immunodeficiency virus 1, isolate 05-121787, 168 h
# [24] = tested on: Human immunodeficiency virus 1; test: Antiviral activity against HIV1 3B infected in human HOS cells after 72 hrs by luminescence assay in presence of 1 mg/ml alpha-acid glycoprotein; assay type: functional, organism-based; settings: Human immunodeficiency virus 1, 3B
# [25] = tested on: Human immunodeficiency virus 1; test: Antiviral activity against HIV1 3B infected in human HOS cells after 72 hrs by luminescence assay; assay type: functional, organism-based; settings: Human immunodeficiency virus 1, 3B
# Outline: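 HOS cells express hCXCR4, hCCR5 and hCD4 plus an HIV-1 LTR-luciferase reporter. 6,000 cells/well were plated in DMEM with 2% FCS and grown overnight, then pre-incubated with compound for 1 h. Virus pre-mixed with compound was added, and cells were incubated 72 h at 37°C. Read-out was luciferase luminescence. IC50 from a four-parameter logistic fit.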
# [26] = tested on: Human immunodeficiency virus 1; test: Antiviral activity against HIV1 3B infected in human HOS cells after 72 hrs by luminescence assay in presence of alpha-acid glycoprotein and human serum albumin; assay type: functional, organism-based; settings: Human immunodeficiency virus 1, 3B; outline: as §2
# [27] = tested on: Human immunodeficiency virus 1; test: Antiviral activity against HIV1 isolate 05-121790 assessed as inhibition of viral replication after 7 days by scintillation counting; assay type: functional, organism-based; settings: Human immunodeficiency virus 1, isolate 05-121790, 168 h
# Chain of C-X-C chemokine receptor type 4 (Homo sapiens) (P61073 whole entry): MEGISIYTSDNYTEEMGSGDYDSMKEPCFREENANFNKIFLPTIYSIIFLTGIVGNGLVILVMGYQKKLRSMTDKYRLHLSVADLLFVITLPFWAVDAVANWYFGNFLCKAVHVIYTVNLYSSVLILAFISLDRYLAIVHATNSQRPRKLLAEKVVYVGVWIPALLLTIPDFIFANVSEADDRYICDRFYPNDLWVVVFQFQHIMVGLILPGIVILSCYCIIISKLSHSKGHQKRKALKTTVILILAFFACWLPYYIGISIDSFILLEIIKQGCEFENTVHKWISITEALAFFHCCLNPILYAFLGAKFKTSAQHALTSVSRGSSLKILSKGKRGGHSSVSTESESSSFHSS
# Chain of Cytochrome P450 2D6 (P10635 whole entry): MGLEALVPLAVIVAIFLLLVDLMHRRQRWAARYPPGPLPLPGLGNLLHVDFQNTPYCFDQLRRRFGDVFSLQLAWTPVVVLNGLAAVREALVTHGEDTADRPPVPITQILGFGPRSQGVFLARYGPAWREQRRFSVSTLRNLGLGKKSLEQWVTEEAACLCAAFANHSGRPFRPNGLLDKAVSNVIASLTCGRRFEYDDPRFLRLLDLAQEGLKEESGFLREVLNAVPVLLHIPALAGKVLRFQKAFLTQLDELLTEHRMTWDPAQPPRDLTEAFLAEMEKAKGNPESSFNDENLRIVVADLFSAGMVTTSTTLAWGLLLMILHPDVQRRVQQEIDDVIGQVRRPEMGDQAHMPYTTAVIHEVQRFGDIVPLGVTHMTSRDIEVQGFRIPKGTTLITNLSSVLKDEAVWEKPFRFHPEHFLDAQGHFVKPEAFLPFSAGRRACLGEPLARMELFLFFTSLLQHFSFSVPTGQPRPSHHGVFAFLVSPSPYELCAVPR
# Chain of Cytochrome P450 2C19 (P33261 whole entry): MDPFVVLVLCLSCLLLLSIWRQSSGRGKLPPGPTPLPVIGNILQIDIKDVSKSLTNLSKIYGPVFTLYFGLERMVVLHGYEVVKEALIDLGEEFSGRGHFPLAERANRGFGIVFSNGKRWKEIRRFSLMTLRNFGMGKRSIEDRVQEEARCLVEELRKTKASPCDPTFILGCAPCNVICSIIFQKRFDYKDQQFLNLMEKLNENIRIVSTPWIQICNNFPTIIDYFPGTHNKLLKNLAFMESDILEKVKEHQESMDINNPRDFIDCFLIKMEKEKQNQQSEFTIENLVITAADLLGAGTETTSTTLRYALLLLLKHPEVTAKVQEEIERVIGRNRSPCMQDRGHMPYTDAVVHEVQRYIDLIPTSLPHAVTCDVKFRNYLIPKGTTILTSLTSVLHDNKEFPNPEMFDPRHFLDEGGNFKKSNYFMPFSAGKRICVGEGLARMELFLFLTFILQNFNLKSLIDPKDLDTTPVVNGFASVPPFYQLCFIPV
# Chain of Cytochrome P450 2C9 (P11712 whole entry): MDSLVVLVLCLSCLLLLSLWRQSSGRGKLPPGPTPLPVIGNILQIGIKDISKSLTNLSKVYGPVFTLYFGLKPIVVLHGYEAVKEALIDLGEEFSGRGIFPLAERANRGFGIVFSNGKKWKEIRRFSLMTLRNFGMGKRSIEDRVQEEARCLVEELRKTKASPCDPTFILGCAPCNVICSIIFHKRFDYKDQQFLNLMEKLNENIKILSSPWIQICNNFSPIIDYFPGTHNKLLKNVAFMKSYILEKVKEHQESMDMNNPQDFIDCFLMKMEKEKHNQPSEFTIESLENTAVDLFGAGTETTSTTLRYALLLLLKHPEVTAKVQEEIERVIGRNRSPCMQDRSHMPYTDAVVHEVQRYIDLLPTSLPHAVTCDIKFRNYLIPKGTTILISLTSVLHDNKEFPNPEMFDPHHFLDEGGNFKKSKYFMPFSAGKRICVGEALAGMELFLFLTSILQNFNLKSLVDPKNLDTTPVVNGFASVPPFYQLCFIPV
smiles,measurement,setting,value
CN1CCN(c2cccc3nc(CN(C)[C@H]4CCCc5cccnc54)c(CO)n23)CC1,inhibition (INH),Cytochrome P450 2C19,Not Active
same,IC50,[1],1 nM
same,Vd,[2],4.2 L/kg
same,bioavailability,[3],21%
same,inhibition (INH),Cytochrome P450 2D6,Not Active
same,IC50,[4],1 nM
same,clearance,[5],5.8 mL/min/kg
same,IC50,[6],1 nM
same,Vd,[7],2.1 L/kg
same,Vd,[8],5.3 L/kg
same,IC50,[9],1 nM
same,inhibition (INH),Cytochrome P450 2C9,Not Active
same,IC50,[10],1 nM
same,inhibition,[11],inactive
same,IC50,[12],1 nM
same,half-life,[13],> 12 h
same,IC50,[14],1 nM
same,Activity,[15],Active
same,half-life,[16],4.1 h
same,Vd,[17],5.9 L/kg
same,IC50,[18],1 nM
same,clearance,[19],5.5 mL/min/kg
same,inhibition,Cavia porcellus,26%
same,IC50,[20],4.6 nM
same,IC50,[21],1 nM
same,IC50,[22],2.01 nM
same,IC50,[23],1 nM
same,IC50,[24],2.87 nM
same,IC50,[25],1.5 nM
same,IC50,[26],3.14 nM
same,IC50,[27],1 nM
